In the library only some 2.9% were active in any assay of this set; here they are far more common.
dFosB act = enhances mouse delta FosB homodimer DNA binding | purified delta FosB, TAMRA-CDK5 oligo fluorescence polarization; percent of positive-control signal above neutral wells | activation, % at 25 µM | P13346 | actives 0.99% (n = 340,000);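 active = mean activation above about 17%, with every replicate also reaching it, limit read from the data, passing the limit was not always enough; inconclusive = only one of the two conditions met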
Target sequence (P13346 whole entry, looked up): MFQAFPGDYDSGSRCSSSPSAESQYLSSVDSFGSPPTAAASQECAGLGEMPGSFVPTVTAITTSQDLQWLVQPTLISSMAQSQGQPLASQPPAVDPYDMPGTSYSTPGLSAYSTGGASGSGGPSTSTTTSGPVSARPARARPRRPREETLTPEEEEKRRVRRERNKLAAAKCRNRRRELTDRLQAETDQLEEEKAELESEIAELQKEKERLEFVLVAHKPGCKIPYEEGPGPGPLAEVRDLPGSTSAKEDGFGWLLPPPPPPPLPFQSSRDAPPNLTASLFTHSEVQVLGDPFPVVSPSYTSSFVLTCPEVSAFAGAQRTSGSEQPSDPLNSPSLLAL
PAX8 inh HTS = inhibitors of PAX8 transcriptional activity in RMG-I cells | inhibition, % at 12.6 µM | RMG-I TPO-luciferase reporter, SteadyGlo, 24 h | actives 1.2% (n = 360,000);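 active = mean replicate inhibition at least 60% with every replicate also reaching 60%; inconclusive = only one of the two criteria is met; inactive = mean below 60% and not all replicates reaching 60%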;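 also: luciferase light reporting Pax8 driven TPO promoter activity; plate controls were median of neutral control wells for no effect and mitoxantrone controls for full effect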
HIV Env fusion = inhibitors of HIV Env-mediated cell fusion. HeLa-JRFL Env/CEM21 cell fusion, luciferase. inhibition, % at 12.3 µM. actives 1.1% (n = 360,000). AID 651610;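 active = mean replicate inhibition score of at least 50 and every replicate individually at or above 50; inconclusive = only one of the two criteria met; inactive = mean below 50 and not all replicates reaching 50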;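 also: 0% = plate neutral controls and 100% = maraviroc near 300 nM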
GSIS activator = primary screen for activators of insulin secretion dependent on glucose, INS-1E cells, GLuc reporter luminescence | INS-1E GLuc reporter insulin secretion, 2-3 h | activation, % at 16.6 µM | actives 0.61% (n = 370,000);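 active = lowest replicate activation of at least 40%, so every replicate reaches that level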;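 also: 0% = median of neutral control wells and 100% = median of IBMX positive control wells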
Cneo AK release = causes C. neoformans cell lysis. adenylate kinase release luminescence, 4 h; normalised: neutral wells 0, clomiphene wells 100. lysis activity, % at 15 µM. actives 0.2% (n = 360,000);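 active = mean lysis activity across replicates of at least 80%, whatever share of replicates individually reach that level; inactive = mean lysis activity below 80%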
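Material – log-phase Cryptococcus neoformans yeast cells · Input – 5 × 10^6 yeast cells/mL · Medium – fresh YPD growth medium · Doses – single compound concentration per well · Timing – static 4 h at 37 °C with compound, 1 h detection · Detection – adenylate kinase release luminescence · Read-out – signal increase indicating cell lysis · Control set – Clomiphene as positive lysis control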
CDK5 p35 inh = blocks human CDK5/p35 kinase activity; Recombinant CDK5/p35, ADP-Glo luminescence, 60 min; inhibition, % at 10 µM; actives 0.01% (n = 330,000); AID 488839;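 active = highest replicate inhibition of at least 50% and at least 75% of replicates reaching 50%; inconclusive = only one of the two criteria met; inactive = both criteria failed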;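 also: plate controls were DMSO neutral control for no effect and GW8510 at 10 µM for full effect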
* marks the source's active call; other numbers are inactive results; ? = inconclusive; nt = no result shown; ! = not active in a repeat; [ ] = remark or other dose.

SMILES | dFosB act | PAX8 inh HTS | HIV Env fusion | GSIS activator | Cneo AK release | CDK5 p35 inh
C[C@H]1CN([C@@H](C)CO)C(=O)c2cc(NC(=O)CCN3CCOCC3)ccc2O[C@@H]1CN(C)C(=O)Nc1cccc2ccccc12 | nt | 5 | -7[16.7 µM] | 17 | nt | nt
C[C@H](CO)N1C[C@H](C)[C@@H](CN(C)Cc2ccccn2)Oc2ncc(C#C[C@@H](C)O)cc2C1=O | nt | nt | 3[16.7 µM] | 22 | -1 | nt
CC(C)(C)N(Cc1ccc2c(c1)OCO2)C(=O)/C=C\S(=O)c1ccccc1 (stereo not given) | -14 | 95* | 41 | -12 | nt | 0
C=C(CCC(=O)c1ccccc1)C(=O)c1ccccc1 | -7 | 16 | -3 | nt | nt | 0
O=C(Nc1ccc(F)cc1)N1CCCCN2[C@@H](CO)[C@@H](c3ccc(C#Cc4ccccn4)cc3)[C@@H]2C1 | nt | 9 | nt | -13 | -1 | nt
Oc1ccccc1Nc1nc(NCC2CCCO2)c2ccccc2n1 (stereo not given) | 25* | nt | -71 | 8 | nt | 1
CCSc1nsc(NC(=O)Nc2cccc(F)c2)n1 | 4 | 90* | 20 | nt | -3 | -1
Cc1c(-c2cccc(Cl)c2)nc2ccccc2c1C(=O)NC1CC1 | -11 | 15 | -9 | 99* | 13 | 0
CCCN(C)C[C@H]1Oc2cc(-c3ccccc3C)ccc2S(=O)(=O)N([C@H](C)CO)C[C@H]1C | nt | 3 | 13[16.7 µM] | 4 | 11 | nt
O=C(Nc1ccc(C(F)(F)F)cc1)N[C@H]1CC[C@H](CC(=O)N2CCCCC2)O[C@@H]1CO | nt | 4 | 2[16.7 µM] | 2 | -1 | nt
Cc1cccc(OCC(=O)Nc2ccc3c(c2)nc(CCN2CCN(c4ccccn4)CC2)n3C)c1 | -15 | 71* | 13 | -25 | 1 | 0
COc1ccc(NC(=O)Nc2ccc3c(c2)C(=O)N([C@@H](C)CO)C[C@@H](C)[C@H](CN(C)Cc2ccc(C(F)(F)F)cc2)OCCCC[C@@H](C)O3)cc1 | nt | 64* | ? | -13 | 49 | nt
COc1ccc(-c2cc(NC=O)c3ncc(-c4cc(OC)c(OC)c(OC)c4)n3c2)cc1 | nt | 72* | -103 | -5 | -1 | nt
COC(=O)c1ccc(Oc2nc(Nc3ccc(C)c(C)c3)nc(N(C)C)n2)cc1 | -13 | nt | 65* | -41 | -1 | -2
CO[C@H]1CC[C@@H]2CCOc3c(C#N)cccc3C(=O)N(C)C[C@@H](c3ccccc3)CC(=O)N(C)C[C@H]1O2 | nt | 1 | -5[16.7 µM] | 3 | 14 | nt
CCC(=O)NC1=C(Cl)C(=O)C(NC(=O)CC)=C(Cl)C1=O | 1 | 86* | -71 | 29 | -1 | -3
Fc1ccc(-c2ccc(C3[C@@H]4CN(Cc5cccc(F)c5)C[C@H]3N4)cc2)cc1 (stereo not given in full) | nt | 27 | nt | 376*! | nt | nt
COc1ccc(NC(=O)Nc2cnccn2)c(OC)c1 | -1 | -18 | 57* | -1 | 0 | 2
COc1cccc(NC(=O)N2CCc3nc(Nc4ccc(C(C)C)cc4)ncc3C2)c1 | nt | 11 | 10 | nt | -1 | nt
Cc1ccccc1CN(C)Cc1cc(=O)oc2c(C)c(C)ccc12 | -6 | 1 | 29 | 93* | 1 | 0
COc1cccc(CN2C[C@@H]3N[C@H](C2)C3c2ccc(-c3ccncc3)cc2)c1 (stereo not given in full) | nt | 7 | nt | 6 | nt | nt
Cc1nonc1NC(=O)CSc1nc(CCC2CCCC2)nc2ccccc12 | -6 | -4 | 8 | 1 | 15 | 2
COc1ccc(CCNc2c3ccccc3nc3ccccc23)cc1OC | 30* | -66 | 26 | 8 | -3 | 2
C[C@H](CO)N1C[C@H](C)[C@@H](CN(C)C(=O)CN2CCOCC2)Oc2ncc(-c3cncnc3)cc2C1=O | nt | 0 | -17 | 6 | 1 | nt
CCS(=O)(=O)N1CC2(CN(Cc3ccccc3F)[C@H](CO)c3c2c2ccc(OC)cc2n3C)C1 | nt | 3 | nt | -7 | nt | nt
SMILES | dFosB act | PAX8 inh HTS | HIV Env fusion | GSIS activator | Cneo AK release | CDK5 p35 inh
Cn1c(=O)c(=O)n(C)c2cc(S(=O)(=O)N3CCN(c4ccc(F)cc4)CC3)ccc21 | -3 | -4 | 13 | 51* | -1 | -1
COc1ccc2c3c(n(C)c2c1)[C@@H](CO)N(Cc1ccccc1)CC31CN(S(=O)(=O)c2ccc(C)cc2)C1 | nt | nt | nt | 3 | nt | nt
CC(=O)N(C)C[C@@H]1[C@@H](c2ccc(C#Cc3ccccn3)cc2)[C@@H](CO)N1C(C)=O | nt | nt | nt | -6 | nt | nt
COc1cccc(CNC(=O)C[C@@H]2CC[C@@H](NC(=O)C3CCC3)[C@@H](CO)O2)c1 | nt | -7 | 14[16.7 µM] | 10 | -3 | nt
Cc1ccc(S(=O)(=O)NC2CCN(Cc3ccc(OCCO)cc3)CC2)cc1 | nt | -18 | 33[16.7 µM] | nt | 18 | nt
COc1cccc(-c2cnc3c(c2)C(=O)N([C@H](C)CO)C[C@@H](C)[C@@H](CN(C)C(=O)CN(C)C)O3)c1 | nt | nt | -18[16.7 µM] | 20 | -2 | nt
COc1ccc2c3c(n(C)c2c1)[C@@H](CO)N(C(=O)c1ccncc1)CC31CN(C)C1 | nt | nt | nt | 10 | nt | nt
Cc1noc(C)c1NC(=O)Nc1ccc2c(c1)CC(=O)N([C@H](C)CO)C[C@H](C)[C@@H](CN(C)C(=O)NC(C)C)O2 | nt | 4 | 10[16.7 µM] | 7 | -2 | nt
C[C@H](CO)N1C[C@H](C)[C@@H](CN(C)Cc2ccc(Cl)c(Cl)c2)Oc2ccc(NC(=O)Nc3ccccc3)cc2CC1=O | nt | 48 | 6[16.7 µM] | -6 | 5 | nt
C[C@H](CO)N1C[C@H](C)[C@@H](CN(C)C(=O)c2cccc(F)c2)Oc2ncc(-c3ccncc3)cc2C1=O | nt | nt | -16[16.7 µM] | -12 | 0 | nt
Cc1cccc(-c2ccc(C3[C@H]4CNC[C@@H]3N4C(=O)Nc3ccc(F)cc3)cc2)c1 (stereo not given in full) | nt | 1 | nt | 9 | nt | nt
O=C(NCCCN1CCOCC1)C(=O)N/N=C/c1c2ccccc2cc2ccccc12 | 0 | 72* | -334 | 18 | -1 | 1
CC(C)=CCC[C@H](C)C[C@@H]1Cc2[nH]c(=S)[nH]c(=O)c2[C@@H](c2ccc(F)cc2)O1 | nt | 9 | 0 | 255* | nt | nt
C#CCN(C[C@@H]1[C@@H](OC(=O)NCC2CCCCC2)[C@@H](OC(=O)NCC2CCCCC2)CN(C(=O)OC(C)C)N1C(=O)OC(C)C)S(=O)(=O)c1ccc(C)cc1 | nt | 72* | ? | 2 | 0 | nt
